Measured values reported in ChEMBL document CHEMBL1148152, “Syncarpamide, a new antiplasmodial (+)-norepinephrine derivative from Zanthoxylum syncarpum” (J Nat Prod, 2004).
Activity calls are given as the source filed them. No cut-off for these calls is given here.

Columns and labels:
[1] = test system: Staphylococcus aureus; assay: Antibacterial activity against Staphylococcus aureus ATCC 33591 by antimicrobial susceptibility test; format: functional, organism-based
Outline: (§1)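 Modified 96-well microplate broth assay run on purified compounds, giving IC50 and MIC values, against ATCC strains C. albicans 90028, C. neoformans 90113, and S. aureus 6535 and 33591. Amphotericin B and rifampin served as positive controls, with DMSO as the negative control.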

[2] = test system: Plasmodium falciparum; assay: Antiplasmodial activity against Plasmodium falciparum W2; format: functional, organism-based
[3] = test system: Vero; assay: Cytotoxicity against african green monkey Vero cells at 56.42 uM; format: cell-based; conditions: chlorocebus sabaeus
[4] = test system: Vero; assay: Cytotoxicity against african green monkey Vero cells; format: cell-based; conditions: chlorocebus sabaeus
Outline: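 Cytotoxicity assay with doxorubicin and 5-fluorouracil as positive controls and DMSO as the vehicle (negative) control.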

[5] = test system: Staphylococcus aureus; assay: Antibacterial activity against Staphylococcus aureus ATCC 6535 by antimicrobial susceptibility test; format: functional, organism-based; outline: as §1
[6] = test system: Plasmodium falciparum; assay: Antiplasmodial activity against Plasmodium falciparum D6; format: functional, organism-based
[7] = test system: Cryptococcus neoformans; assay: […] activity against Cryptococcus neoformans ATCC 90113 by antimicrobial susceptibility test; format: functional, organism-based; outline: as §1
[8] = test system: Candida albicans; assay: Antifungal activity against Candida albicans B311 ATCC 90028 by antimicrobial susceptibility test; format: functional, organism-based; outline: as §1

SMILES | Activity [1] | IC50 [2] [µM] | Activity [3] | Activity [4] | Activity [5] | IC50 [6] [µM] | Activity [7] | Activity [2] | Activity [6] | Activity [8]
COc1c(O)ccc2c1cnc1c3cc4c(cc3ccc21)OCO4 [DECARINE] | Active | 0.88 | Active | Not Active | Active | 1.44 | Active | – | – | –
CC(C)(O)[C@@H]1Cc2cc3ccc(=O)oc3cc2O1 | inactive | – | – | – | inactive | – | inactive | inactive | inactive | inactive
COc1ccc([C@@H](CNC(=O)/C=C/c2ccccc2)OC(=O)/C=C/c2ccccc2)cc1OC [SYNCARPAMIDE] | – | 3.06 | – | Not Active | – | 2.04 | – | – | – | –
